What was measured:
[1] = Multiple-dose pharmacokinetics of OW s.c. semaglutide, plasma, LC-MS/MS; assay type: in vivo, healthy Chinese subjects
Method in brief: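 Healthy Chinese adults (18–55 y, BMI 20.0–24.9 kg/m2) got s.c. abdominal injections weekly for 13 weeks, starting at 0.25 mg and escalating every 4 weeks to 0.5 or 1.0 mg. Plasma was sampled frequently after the first and last doses, plus pre-dose in weeks 4, 8 and 11, and assayed by LC–MS/MS. Values below LLOQ were imputed. Non-compartmental linear trapezoidal AUC0–168 h used actual times. Ratios came from a log-scale linear model (dose group fixed) with 95% CI. Racc,DC = (AUCSS/last dose)/(AUCSD/0.25 mg).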

[2] = Safety and tolerability: treatment-emergent adverse events; assay type: in vivo, healthy Chinese subjects; settings: 13 weeks; for AEs leading to withdrawal, % (proportion of subjects) / AEs leading to withdrawal, E (number of events) / AEs leading to withdrawal, N (number of subjects) / AEs, % (proportion of subjects) / AEs, E (number of events) / AEs, N (number of subjects) / AEs, outcome not recovered/not resolved, % (proportion of subjects) / AEs, outcome not recovered/not resolved, E (number of events) / AEs, outcome not recovered/not resolved, N (number of subjects) / AEs, outcome recovered/resolved, % (proportion of subjects) / AEs, outcome recovered/resolved, E (number of events) / AEs, outcome recovered/resolved, N (number of subjects) / AEs, outcome recovering/resolving, % (proportion of subjects) / AEs, outcome recovering/resolving, E (number of events) / AEs, outcome recovering/resolving, N (number of subjects) / AEs, severity mild, % (proportion of subjects) / AEs, severity mild, E (number of events) / AEs, severity mild, N (number of subjects) / AEs, severity moderate, % (proportion of subjects) / AEs, severity moderate, E (number of events) / AEs, severity moderate, N (number of subjects) / AEs, severity severe, % (proportion of subjects) / AEs, severity severe, E (number of events) / AEs, severity severe, N (number of subjects) / Serious AEs, % (proportion of subjects) / Serious AEs, E (number of events) / Serious AEs, N (number of subjects): 12 subjects
Method in brief: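 This was a single-centre, randomised trial in 36 healthy Chinese adults, 12 per arm, double-blind within dose level, with placebo arms pooled. Test compound or matching placebo was injected s.c. in the abdomen once weekly for 13 weeks, escalating every 4 weeks to 0.5 or 1.0 mg. Treatment-emergent AEs were untoward occurrences after the first dose and before the follow-up visit, counted as subjects and events.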

[3] = cited from earlier work

Structure (SMILES): CC[C@H](C)[C@H](NC(=O)[C@H](Cc1ccccc1)NC(=O)[C@H](CCC(=O)O)NC(=O)[C@H](CCCCNC(=O)COCCOCCNC(=O)COCCOCCNC(=O)CC[C@H](NC(=O)CCCCCCCCCCCCCCCCC(=O)O)C(=O)O)NC(=O)[C@H](C)NC(=O)[C@H](C)NC(=O)[C@H](CCC(N)=O)NC(=O)CNC(=O)[C@H](CCC(=O)O)NC(=O)[C@H](CC(C)C)NC(=O)[C@H](Cc1ccc(O)cc1)NC(=O)[C@H](CO)NC(=O)[C@H](CO)NC(=O)[C@@H](NC(=O)[C@H](CC(=O)O)NC(=O)[C@H](CO)NC(=O)[C@@H](NC(=O)[C@H](Cc1ccccc1)NC(=O)[C@@H](NC(=O)CNC(=O)[C@H](CCC(=O)O)NC(=O)C(C)(C)NC(=O)[C@@H](N)Cc1cnc[nH]1)[C@@H](C)O)[C@@H](C)O)C(C)C)C(=O)N[C@@H](C)C(=O)N[C@@H](Cc1c[nH]c2ccccc12)C(=O)N[C@@H](CC(C)C)C(=O)N[C@H](C(=O)N[C@@H](CCCNC(=N)N)C(=O)NCC(=O)N[C@@H](CCCNC(=N)N)C(=O)NCC(=O)O)C(C)C [semaglutide, Semaglutide]
- Racc,DC (dose-corrected accumulation ratio) ([1]; OW s.c. dosing, both dose groups): approximately 2
- treatment ratio (1.0 mg/0.5 mg) for Cmax,SS ([1]; [95% CI], dose proportionality): 1.94 [1.74; 2.16]
- treatment ratio (1.0 mg/0.5 mg) for AUC0–168 h,SS ([1]; linear normal model on log-transformed values, [95% CI], dose proportionality): 1.99 [1.78; 2.23]
- AEs leading to withdrawal, % (proportion of subjects) ([2]; OW s.c. 0.5 mg): 0%
- AEs leading to withdrawal, E (number of events) ([2]; OW s.c. 0.5 mg): 0
- AEs leading to withdrawal, N (number of subjects) ([2]; OW s.c. 0.5 mg): 0
- AEs, % (proportion of subjects) ([2]; OW s.c. 0.5 mg): 83%
- AEs, E (number of events) ([2]; OW s.c. 0.5 mg): 44
- AEs, N (number of subjects) ([2]; OW s.c. 0.5 mg): 10
- AEs, outcome not recovered/not resolved, % (proportion of subjects) ([2]; OW s.c. 0.5 mg): 0%
- AEs, outcome not recovered/not resolved, E (number of events) ([2]; OW s.c. 0.5 mg): 0
- AEs, outcome not recovered/not resolved, N (number of subjects) ([2]; OW s.c. 0.5 mg): 0
- AEs, outcome recovered/resolved, % (proportion of subjects) ([2]; OW s.c. 0.5 mg): 83%
- AEs, outcome recovered/resolved, E (number of events) ([2]; OW s.c. 0.5 mg): 44
- AEs, outcome recovered/resolved, N (number of subjects) ([2]; OW s.c. 0.5 mg): 10
- AEs, outcome recovering/resolving, % (proportion of subjects) ([2]; OW s.c. 0.5 mg): 0%
- AEs, outcome recovering/resolving, E (number of events) ([2]; OW s.c. 0.5 mg): 0
- AEs, outcome recovering/resolving, N (number of subjects) ([2]; OW s.c. 0.5 mg): 0
- AEs, severity mild, % (proportion of subjects) ([2]; OW s.c. 0.5 mg): 83%
- AEs, severity mild, E (number of events) ([2]; OW s.c. 0.5 mg): 44
- AEs, severity mild, N (number of subjects) ([2]; OW s.c. 0.5 mg): 10
- AEs, severity moderate, % (proportion of subjects) ([2]; OW s.c. 0.5 mg): 0%
- AEs, severity moderate, E (number of events) ([2]; OW s.c. 0.5 mg): 0
- AEs, severity moderate, N (number of subjects) ([2]; OW s.c. 0.5 mg): 0
- AEs, severity severe, % (proportion of subjects) ([2]; OW s.c. 0.5 mg): 0%
- AEs, severity severe, E (number of events) ([2]; OW s.c. 0.5 mg): 0
- AEs, severity severe, N (number of subjects) ([2]; OW s.c. 0.5 mg): 0
- Serious AEs, % (proportion of subjects) ([2]; OW s.c. 0.5 mg): 0%
- Serious AEs, E (number of events) ([2]; OW s.c. 0.5 mg): 0
- Serious AEs, N (number of subjects) ([2]; OW s.c. 0.5 mg): 0
- AEs leading to withdrawal, % (proportion of subjects) ([2]; OW s.c. 1.0 mg): 0%
- AEs leading to withdrawal, E (number of events) ([2]; OW s.c. 1.0 mg): 0
- AEs leading to withdrawal, N (number of subjects) ([2]; OW s.c. 1.0 mg): 0
- AEs, % (proportion of subjects) ([2]; OW s.c. 1.0 mg): 92%
- AEs, E (number of events) ([2]; OW s.c. 1.0 mg): 58
- AEs, N (number of subjects) ([2]; OW s.c. 1.0 mg): 11
- AEs, outcome not recovered/not resolved, % (proportion of subjects) ([2]; OW s.c. 1.0 mg): 0%
- AEs, outcome not recovered/not resolved, E (number of events) ([2]; OW s.c. 1.0 mg): 0
- AEs, outcome not recovered/not resolved, N (number of subjects) ([2]; OW s.c. 1.0 mg): 0
- AEs, outcome recovered/resolved, % (proportion of subjects) ([2]; OW s.c. 1.0 mg): 92%
- AEs, outcome recovered/resolved, E (number of events) ([2]; OW s.c. 1.0 mg): 57
- AEs, outcome recovered/resolved, N (number of subjects) ([2]; OW s.c. 1.0 mg): 11
- AEs, outcome recovering/resolving, % (proportion of subjects) ([2]; OW s.c. 1.0 mg): 8%
- AEs, outcome recovering/resolving, E (number of events) ([2]; OW s.c. 1.0 mg): 1
- AEs, outcome recovering/resolving, N (number of subjects) ([2]; OW s.c. 1.0 mg): 1
- AEs, severity mild, % (proportion of subjects) ([2]; OW s.c. 1.0 mg): 92%
- AEs, severity mild, E (number of events) ([2]; OW s.c. 1.0 mg): 57
- AEs, severity mild, N (number of subjects) ([2]; OW s.c. 1.0 mg): 11
- AEs, severity moderate, % (proportion of subjects) ([2]; OW s.c. 1.0 mg): 8%
- AEs, severity moderate, E (number of events) ([2]; OW s.c. 1.0 mg): 1
- AEs, severity moderate, N (number of subjects) ([2]; OW s.c. 1.0 mg): 1
- AEs, severity severe, % (proportion of subjects) ([2]; OW s.c. 1.0 mg): 0%
- AEs, severity severe, E (number of events) ([2]; OW s.c. 1.0 mg): 0
- AEs, severity severe, N (number of subjects) ([2]; OW s.c. 1.0 mg): 0
- Serious AEs, % (proportion of subjects) ([2]; OW s.c. 1.0 mg): 0%
- Serious AEs, E (number of events) ([2]; OW s.c. 1.0 mg): 0
- Serious AEs, N (number of subjects) ([2]; OW s.c. 1.0 mg): 0
- severity of gastrointestinal adverse events ([2]; OW s.c. 0.5 and 1.0 mg, none led to treatment discontinuation): mild
- deaths ([2]; whole trial, OW s.c. 0.5 and 1.0 mg): no deaths
- half-life (t½) [3]: ≈ 1 week
